Structures are written as SMILES. pIC50: −log10 of the molar value. Activity calls are given as the source filed them. The rule behind the calls is not given here.

Data set [1] is described as follows: Cytotoxicity against human HepG2 cells expressing CD81 assessed as reduction in cell viability after 48 hrs by MTT assay. The format is cell-based. An outline of the steps:
(§1)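 Cells seeded at 2 × 10^5 per well and allowed 24 h at 37°C, 5% CO2 to form a monolayer. Dilutions added in triplicate and incubated 48 h. MTT (2 mg/mL) then added for 4 h, followed by DMSO for 20 min at room temperature. Absorbance read at 550 nm; DMSO diluent and untreated cells served as negative controls. CC50 derived from the curve.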

Data set [2] can be described thus: Selectivity index, ratio of CC50 for human HepG2 cells to IC50 for GFP-expressing Plasmodium berghei sporozoites. The format is toxicity. The conditions noted are these: read-out: Ratio CC50/IC50. An outline of the steps: (§2)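 Selectivity index = CC50 (matching cell) / IC50 (matching parasite). Cell–parasite pairs: HepG2-CD81 with P. yoelii, HepG2 with P. berghei, human hepatocytes with P. falciparum.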

The subject of data set [3] is Plasmodium yoelii. The data set is described as follows: Antiplasmodial activity against Plasmodium yoelii 17XNL sporozoites infected in BALB/c mouse assessed as pre-patent time period of parasitaemia at 100 mg/kg, po measured at day 4 by […]. The format is functional. In short, it runs like this:
(§3)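 BALB/c mice (6-8 weeks, 20-23 g), n=4 per hybrid group and n=5 per control. Dosed orally at 100 mg/kg (100 µL) on days -1, 0, +1 and +2. Vehicle was DMSO 100%; primaquine diphosphate given at 30 mg/kg daily. On day 0, 5 x 10^3 cryopreserved P. yoelii 17XNL sporozoites injected i.v. Parasitaemia read by Giemsa smear and SYBR Green flow cytometry. Groups compared by Kruskal-Wallis test.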

Data set [4] concerns Plasmodium falciparum. The data set is described as follows: Antiplasmodial activity against chloroquine-sensitive Plasmodium falciparum 3D7 infected in human red blood cells assessed as reduction in parasite growth after 48 hrs by Hoechst 33342 staining based flow cytometric analysis. The format is functional, organism-based. The conditions noted are these: 3D7, 48 h. An outline of the steps: (§4)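 Ring-stage cultures (>80% rings) at 1% parasitaemia in A+ human erythrocytes, 2% haematocrit. Medium RPMI 1640 with 10% A+ serum, 37°C, 5% CO2/5% O2. Compounds in DMSO at 1.56–100 µg/mL final, DMSO ≤1%. After 48 h, cells stained with Hoechst 33342 and 1×10^4 counted by flow cytometry. IC50 from logistic dose-response regression; three independent experiments in triplicate.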

Data set [5] concerns Mus musculus. The data set is described as follows: Acute toxicity in BALB/c mouse assessed as necrosis of kidney at 500 mg/kg, po administered as single dose measured at day 14 by haematoxylin and eosin staining based microscopic analysis. The format is organism-based. To be noted: in vivo. An outline of the steps: (§5)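 Female BALB/c mice, groups of three, single oral dose; vehicle DMSO 100% for controls. Mice euthanised with CO2 on day 14, or earlier if suffering. Gross necropsy performed. Spleen, liver and kidney fixed in formaldehyde 37%, stained with haematoxylin and eosin and examined by light microscopy.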

For data set [6], the system named is Mus musculus. The data set is described as follows: Acute toxicity in BALB/c mouse assessed as ulcerated congestion in stomach at 500 mg/kg, po administered as single dose measured at day 14 by […]. The format is organism-based. To be noted: in vivo. In short, it runs like this: as §5
Data set [7] has as its system Plasmodium yoelii. The data set is described as follows: Antiplasmodial activity against Plasmodium yoelii 17XNL sporozoites infected in BALB/c mouse assessed as parasite reduction at 100 mg/kg, po measured at day 1 to day 4 by […]. The format is functional, organism-based. In short, it runs like this: as §3
Data set [8] is described as follows: Selectivity index, ratio of CC50 for human HepG2 cells expressing CD81 to IC50 for GFP-expressing Plasmodium yoelii sporozoites. The format is toxicity. The conditions noted are these: read-out: Ratio CC50/IC50. An outline of the steps: as §2
In data set [9] the test system is Plasmodium berghei. The data set is described as follows: Antiplasmodial activity against GFP-harboring Plasmodium berghei sporozoites infected in human HepG2 cells assessed as reduction in parasite growth treated every 24 hrs by DAPI staining-based fluorescence microscopic analysis. To be noted: HepG2, 24 h. The class given is functional, organism-based. In short, it runs like this: (§6)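 Collagen-coated wells seeded with HepG2 (P. berghei), HepG2-CD81 (P. yoelii) or primary human hepatocytes (P. falciparum). Sporozoites added: 5×10^3 to 1×10^4 per well to the cell lines, 2.5×10^4 per well to hepatocytes. Compounds given at infection: top 10 µg/mL plus seven serial dilutions, renewed at 3 h and then every 24 h. Cultures grown 40 h (cell lines) or 8 days (hepatocytes) at 37°C. Methanol-fixed, HSP70 immunolabelled, DAPI counterstained. IC50 from logistic regression; triplicate.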

Data set [10] deals with Mus musculus. The data set is described as follows: Acute toxicity in BALB/c mouse assessed as necrosis of liver at 500 mg/kg, po administered as single dose measured at day 14 by haematoxylin and eosin staining based microscopic analysis. The class given is organism-based. The conditions noted are these: in vivo. In short, it runs like this:
as §5

The subject of data set [11] is Plasmodium falciparum. The data set is described as follows: Antiplasmodial activity against the multidrug-resistant Plasmodium falciparum […] infected in human red blood cells assessed as reduction in parasite growth after 48 hrs by Hoechst 33342 staining based flow cytometric analysis. The class given is functional, organism-based. An outline of the steps:
as §4

Data set [12] can be described thus: Selectivity index, ratio of CC50 for human HepG2 cells to IC50 for multidrug-resistant Plasmodium falciparum […]. The format is toxicity. To be noted: read-out: Ratio CC50/IC50. An outline of the steps:
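Selectivity index = HepG2 CC50 / FCR-3 IC50. CC50 from MTT assay after 48 h exposure, A550. IC50 from 48 h Hoechst 33342 flow-cytometry assay.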

In data set [13] the test system is Plasmodium yoelii. The data set is described as follows: Antiplasmodial activity against GFP-harboring Plasmodium yoelii sporozoites infected in human HepG2 cells expressing CD81 assessed as reduction in parasite growth treated every 24 hrs by DAPI staining-based fluorescence microscopic analysis. The class given is functional, organism-based. The conditions noted are these: HepG2, 24 h. An outline of the steps:
as §6

Data set [14] is described as follows: Selectivity index, ratio of CC50 for human primary hepatocytes to IC50 for GFP-expressing Plasmodium falciparum sporozoites. The format is toxicity. The conditions noted are these: read-out: Ratio CC50/IC50. In short, it runs like this: as §2
Data set [15] can be described thus: Cytotoxicity against human HepG2 cells assessed as reduction in cell viability after 48 hrs by MTT assay. The class given is cell-based. In short, it runs like this:
as §1

The test system of data set [16] is Plasmodium yoelii. The data set is described as follows: Antiplasmodial activity against Plasmodium yoelii 17XNL sporozoites infected in BALB/c mouse assessed as decrease in parasitaemia in blood at 100 mg/kg, po measured at day 4 by […] relative to control. The class given is functional. Details: scale not given: the % may be the effect or the level left. An outline of the steps:
as §3

Data set [17] relates to Plasmodium yoelii. The data set is described as follows: Antiplasmodial activity against Plasmodium yoelii 17XNL sporozoites infected in BALB/c mouse assessed as parasite burden at 100 mg/kg, po measured at day 4 by […] (reference value: 0.06%). The class given is functional. In short, it runs like this:
as §3

For data set [18], the system named is Plasmodium falciparum. The data set is described as follows: Antiplasmodial activity against GFP-harboring Plasmodium falciparum sporozoites infected in human primary hepatocytes assessed as reduction in parasite growth treated every 24 hrs by DAPI staining-based fluorescence microscopic analysis. The class given is functional, organism-based. In short, it runs like this: as §6

A short description of data set [19]: Cytotoxicity against human primary hepatocytes assessed as reduction in cell viability after 48 hrs by MTT assay. The format is cell-based, Hepatocyte. In short, it runs like this: as §1

Turning to `COc1cc(NC(C)CCCN)c2ncccc2c1` (configuration not stated) [PRIMAQUINE], the CC50 at 48 h in data set [1] turned out to be 69.8 µM; in data set [15] it was 120 µM. Besides, the selectivity ratio in [2] came to 33; in [8], 32.8; in [12], 109; in data set [14], 136. Further, the Time in data set [3] was determined as 24 h. Also, the pIC50 in [4] was 5.01; in [9] it was 5.44; in data set [11] it was 5.96; in [13], 5.67. Besides, the Activity result was “Non-Toxic” in data set [5], “Toxic” in data set [6], “Non-Toxic” in [10] and 100% in data set [16]. The result in data set [7] was inactive.

For the compound `COc1cc(NC(C)CCCNC(=O)c2c(C)[n+]([O-])c3cc(C)c(C)cc3[n+]2[O-])c2ncccc2c1` (configuration not stated), the Activity in [17] came out at 0.06%. The CC50 at 48 h in data set [1], in [15] and in [19] was above 202 µM in each case. Also, the selectivity ratio in data set [2] was above 17.8; in data set [12], above 3.82; in [14], 20.2. For the same compound, the negative logarithm of the IC50 (pIC50) in data set [4] was 4.51; in data set [9], 4.95; in data set [11], 4.28; in data set [18] it was 5.09.

Turning to `Cc1c(C(=O)NCCNc2ccnc3cc(Cl)ccc23)[n+]([O-])c2cc(Cl)ccc2[n+]1[O-]`, the CC50 at 48 h in data set [1] turned out to be 69.9 µM; in data set [15], 21.8 µM; in data set [19], 61.1 µM. For the same compound, the selectivity ratio in [2] was 2.15; in data set [8], 4.78; in data set [12], 54.6; in data set [14], 9.56. Also, the pIC50 in data set [4] was 6.28; in data set [9], 4.99; in data set [11] it was 6.40; in data set [18], 5.19; in [13], 4.84.

With `COc1ccc2c(c1)[n+]([O-])c(C(=O)NCCNc1ccnc3cc(Cl)ccc13)c(C)[n+]2[O-]`, the pIC50 in [4] and in data set [11] was 5.68 each time. Also, the selectivity ratio in [12] was 44.8. The CC50 at 48 h in data set [15] was determined as 92.7 µM.

Consider `COc1cc(NC(C)CCCNC(=O)c2c(C)[n+]([O-])c3ccc(C)cc3[n+]2[O-])c2ncccc2c1` (configuration not stated), for which the Activity in [17] is 0.03%. The CC50 at 48 h in [1] is above 207 µM; in [15], 110 µM; in data set [19], above 207 µM. The selectivity ratio in data set [2] came out at 17.3; in data set [8] it was 14.7; in data set [12], 2.17; in [14], 28.6. The pIC50 in data set [4] is 4.35; in data set [9], 5.20; in data set [11], 4.30; in data set [18] it was 5.14; in [13], 4.85.

For `CCN(CC)CCCC(C)Nc1ccnc2cc(Cl)ccc12` (configuration not stated) [CHLOROQUINE], the CC50 at 48 h in data set [15] was found to be 137 µM.

Source of the values: ChEMBL document CHEMBL4270646, “Novel antimalarial chloroquine- and primaquine-quinoxaline 1,4-di-N-oxide hybrids: Design, synthesis, Plasmodium life cycle stage profile, and preliminary toxicity studies” (Eur J Med Chem, 2018).
